Experimental data from ChEMBL document CHEMBL1143064, “Novel 9a-carbamoyl- and 9a-thiocarbamoyl-3-decladinosyl-6-hydroxy and 6-methoxy derivatives of 15-membered macrolides” (Bioorg Med Chem, 2007).
≈ marks a conversion by molar mass, not a printed value.

Legend:
Haemophilus influenzae = assay: Antibacterial activity against Haemophilus influenzae after 24 hrs by microdilution method; type: functional
Outline: (§1)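 Broth microdilution in Mueller–Hinton medium run on an automated liquid handler. Compounds dissolved in DMF (5 mg/ml stock) and tested in medium from 64 to 0.125 µg/ml. Plates incubated 24 h at 37 °C, then growth read as absorbance at 600 nm. MIC taken as the concentration giving 90% growth inhibition.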

Streptococcus pyogenes [1] = assay: Antibacterial activity against Streptococcus pyogenes after 24 hrs by microdilution method; type: functional; outline: as §1
Streptococcus pneumoniae [2] = assay: Antibacterial activity against Streptococcus pneumoniae after 24 hrs by microdilution method; type: functional; outline: as §1
Streptococcus pyogenes [3] = assay: Antibacterial activity against Streptococcus pyogenes-M after 24 hrs by microdilution method; type: functional; outline: as §1
Staphylococcus aureus [4] = assay: Antibacterial activity against Staphylococcus aureus-M after 24 hrs by microdilution method; type: functional; outline: as §1
Saccharomyces cerevisiae = assay: Toxicity against Saccharomyces cerevisiae; type: organism-based; conditions: in vivo
Outline: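 Yeast used as a surrogate for eukaryotic cell toxicity. Microdilution in Mueller–Hinton medium with compound from a DMF stock (5 mg/ml), final range 64 to 0.125 µg/ml. Incubated 24 h at 37 °C, with optical density read at 600 nm. MIC defined as the concentration inhibiting growth by 90%.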

Staphylococcus aureus [5] = assay: Antibacterial activity against Staphylococcus aureus-cMLS after 24 hrs by microdilution method; type: functional; outline: as §1
Streptococcus pneumoniae [6] = assay: Antibacterial activity against Streptococcus pneumoniae-M after 24 hrs by microdilution method; type: functional; outline: as §1

Row | SMILES | MIC (Haemophilus influenzae) | MIC (Streptococcus pyogenes [1]) | MIC (Streptococcus pneumoniae [2]) | MIC (Streptococcus pyogenes [3]) | MIC (Staphylococcus aureus [4]) | Activity (Saccharomyces cerevisiae) | MIC (Staphylococcus aureus [5]) | MIC (Streptococcus pneumoniae [6])
1 | CC[C@H]1OC(=O)[C@H](C)[C@@H](OC(=O)Cc2ccc([N+](=O)[O-])cc2)[C@H](C)[C@@H](O[C@@H]2O[C@H](C)C[C@H](N(C)C)[C@H]2O)[C@](C)(O)C[C@@H](C)CN(C(=O)Nc2ccc(Cl)cc2Cl)[C@H](C)[C@@H](O)[C@]1(C)O | 32 µg/mL (≈ 34.5 µM) | 4 µg/mL (≈ 4.31 µM) | 2 µg/mL (≈ 2.16 µM) | 32 µg/mL (≈ 34.5 µM) | 32 µg/mL (≈ 34.5 µM) | Non-toxic | 32 µg/mL (≈ 34.5 µM) | 4 µg/mL (≈ 4.31 µM)
2 | CC[C@H]1OC(=O)[C@H](C)[C@@H](O)[C@H](C)[C@@H](O[C@@H]2O[C@H](C)C[C@H](N(C)C)[C@H]2O)[C@](C)(O)C[C@@H](C)CN(C(=S)NCc2ccccc2)[C@H](C)[C@@H](O)[C@]1(C)O | > 64 µg/mL | > 64 µg/mL | > 64 µg/mL | > 64 µg/mL | > 64 µg/mL | Non-toxic | > 64 µg/mL | > 64 µg/mL
3 | CC[C@H]1OC(=O)[C@H](C)C(=O)[C@H](C)[C@@H](O[C@@H]2O[C@H](C)C[C@H](N(C)C)[C@H]2O)[C@](C)(OC)C[C@@H](C)CN(C(=O)NC(C)C)[C@H](C)[C@@H](O)[C@]1(C)O | > 64 µg/mL | 16 µg/mL (≈ 23.7 µM) | 8 µg/mL (≈ 11.9 µM) | > 64 µg/mL | > 64 µg/mL | Non-toxic | > 64 µg/mL | > 64 µg/mL
4 | CC[C@H]1OC(=O)/C(C)=C\[C@H](C)[C@@H](O[C@@H]2O[C@H](C)C[C@H](N(C)C)[C@H]2O)[C@](C)(OC)C[C@@H](C)CN(C(=O)NC(C)C)[C@H](C)[C@@H](O)[C@]1(C)O | > 64 µg/mL | 16 µg/mL (≈ 24.3 µM) | 8 µg/mL (≈ 12.2 µM) | > 64 µg/mL | > 64 µg/mL | Non-toxic | > 64 µg/mL | > 64 µg/mL
5 | CC[C@H]1OC(=O)[C@H](C)[C@@H](O)[C@H](C)[C@@H](O[C@@H]2O[C@H](C)C[C@H](N(C)C)[C@H]2O)[C@](C)(O)C[C@@H](C)CN(C(=O)NC(C)(C)C)[C@H](C)[C@@H](O)[C@]1(C)O | > 64 µg/mL | > 64 µg/mL | > 64 µg/mL | > 64 µg/mL | > 64 µg/mL | Non-toxic | > 64 µg/mL | > 64 µg/mL
6 | CC[C@H]1OC(=O)[C@H](C)[C@@H](O)[C@H](C)[C@@H](O[C@@H]2O[C@H](C)C[C@H](N(C)C)[C@H]2O)[C@](C)(O)C[C@@H](C)CN(C(=O)Nc2cccc(C(F)(F)F)c2)[C@H](C)[C@@H](O)[C@]1(C)O | > 64 µg/mL | > 64 µg/mL | > 64 µg/mL | > 64 µg/mL | > 64 µg/mL | Non-toxic | > 64 µg/mL | > 64 µg/mL
7 | CC[C@H]1OC(=O)[C@H](C)[C@@H](O)[C@H](C)[C@@H](O[C@@H]2O[C@H](C)C[C@H](N(C)C)[C@H]2O)[C@](C)(O)C[C@@H](C)CN(C(=S)Nc2cccc(C(F)(F)F)c2)[C@H](C)[C@@H](O)[C@]1(C)O | > 64 µg/mL | > 64 µg/mL | > 64 µg/mL | > 64 µg/mL | > 64 µg/mL | Non-toxic | > 64 µg/mL | > 64 µg/mL
8 | CC[C@H]1OC(=O)[C@H](C)[C@@H](O)[C@H](C)[C@@H](O[C@@H]2O[C@H](C)C[C@H](N(C)C)[C@H]2O)[C@](C)(O)C[C@@H](C)CN(C(=O)NC(C)C)[C@H](C)[C@@H](O)[C@]1(C)O | > 64 µg/mL | > 64 µg/mL | > 64 µg/mL | > 64 µg/mL | > 64 µg/mL | Non-toxic | > 64 µg/mL | > 64 µg/mL
9 | CC[C@H]1OC(=O)[C@H](C)[C@@H](O)[C@H](C)[C@@H](O[C@@H]2O[C@H](C)C[C@H](N(C)C)[C@H]2O)[C@](C)(O)C[C@@H](C)CN(C(=O)NCc2ccccc2)[C@H](C)[C@@H](O)[C@]1(C)O | > 64 µg/mL | > 64 µg/mL | > 64 µg/mL | > 64 µg/mL | > 64 µg/mL | Non-toxic | > 64 µg/mL | > 64 µg/mL
10 | CC[C@H]1OC(=O)[C@H](C)[C@@H](O[C@H]2C[C@@](C)(OC)[C@@H](O)[C@H](C)O2)[C@H](C)[C@@H](O[C@@H]2O[C@H](C)C[C@H](N(C)C)[C@H]2O)[C@](C)(OC)C[C@@H](C)CN[C@H](C)[C@@H](O)[C@]1(C)O | 8 µg/mL (≈ 10.7 µM) | 1 µg/mL (≈ 1.34 µM) | 0.5 µg/mL (≈ 0.668 µM) | 16 µg/mL (≈ 21.4 µM) | > 64 µg/mL | Non-toxic | > 64 µg/mL | 16 µg/mL (≈ 21.4 µM)
11 | C=CCNC(=S)N1C[C@H](C)C[C@@](C)(O)[C@H](O[C@@H]2O[C@H](C)C[C@H](N(C)C)[C@H]2O)[C@@H](C)[C@H](O)[C@@H](C)C(=O)O[C@H](CC)[C@@](C)(O)[C@H](O)[C@H]1C | > 64 µg/mL | > 64 µg/mL | > 64 µg/mL | > 64 µg/mL | > 64 µg/mL | Non-toxic | > 64 µg/mL | > 64 µg/mL
12 | CC[C@H]1OC(=O)[C@H](C)[C@@H](O)[C@H](C)[C@@H](O[C@@H]2O[C@H](C)C[C@H](N(C)C)[C@H]2O)[C@](C)(OC)C[C@@H](C)CN(C(=O)NC(C)C)[C@H](C)[C@@H](O)[C@]1(C)O | > 64 µg/mL | > 64 µg/mL | 32 µg/mL (≈ 47.3 µM) | > 64 µg/mL | > 64 µg/mL | Non-toxic | > 64 µg/mL | > 64 µg/mL
13 | CC[C@H]1OC(=O)[C@H](C)C2(O)O[C@@](C)(C[C@@H](C)CN(C(=O)NC(C)C)[C@H](C)[C@@H](O)[C@]1(C)O)[C@H](O[C@@H]1O[C@H](C)C[C@H](N(C)C)[C@H]1O)[C@H]2C | > 64 µg/mL | > 64 µg/mL | > 64 µg/mL | > 64 µg/mL | > 64 µg/mL | Non-toxic | > 64 µg/mL | > 64 µg/mL
14 | CC[C@H]1OC(=O)[C@H](C)C2(O)O[C@@](C)(C[C@@H](C)CN(C(=O)Nc3ccc(Cl)cc3Cl)[C@H](C)[C@@H](O)[C@]1(C)O)[C@H](O[C@@H]1O[C@H](C)C[C@H](N(C)C)[C@H]1O)[C@H]2C | > 64 µg/mL | > 64 µg/mL | > 64 µg/mL | > 64 µg/mL | > 64 µg/mL | Non-toxic | > 64 µg/mL | > 64 µg/mL
15 | CC[C@H]1OC(=O)[C@H](C)C(=O)[C@H](C)[C@@H](O[C@@H]2O[C@H](C)C[C@H](N(C)C)[C@H]2O)[C@](C)(OC)C[C@@H](C)CN(C(=O)Nc2ccc(Cl)cc2Cl)[C@H](C)[C@@H](O)[C@]1(C)O | > 64 µg/mL | 16 µg/mL (≈ 20.6 µM) | 8 µg/mL (≈ 10.3 µM) | > 64 µg/mL | > 64 µg/mL | Non-toxic | > 64 µg/mL | 8 µg/mL (≈ 10.3 µM)
16 | CC[C@H]1OC(=O)/C(C)=C\[C@H](C)[C@@H](O[C@@H]2O[C@H](C)C[C@H](N(C)C)[C@H]2O)[C@](C)(OC)C[C@@H](C)CN(C(=O)Nc2ccc(Cl)cc2Cl)[C@H](C)[C@@H](O)[C@]1(C)O | > 64 µg/mL | 32 µg/mL (≈ 42.1 µM) | 8 µg/mL (≈ 10.5 µM) | > 64 µg/mL | > 64 µg/mL | Non-toxic | > 64 µg/mL | 16 µg/mL (≈ 21 µM)
17 | CC[C@H]1OC(=O)[C@H](C)C2O[C@@](C)(C[C@@H](C)CN(C(=O)NC(C)C)[C@H](C)[C@@H](O)[C@]1(C)O)[C@H](O[C@@H]1O[C@H](C)C[C@H](N(C)C)[C@H]1O)[C@H]2C | > 64 µg/mL | > 64 µg/mL | > 64 µg/mL | > 64 µg/mL | > 64 µg/mL | Non-toxic | > 64 µg/mL | > 64 µg/mL
18 | CC[C@H]1OC(=O)[C@H](C)[C@@H](O)[C@H](C)[C@@H](O[C@@H]2O[C@H](C)C[C@H](N(C)C)[C@H]2O)[C@](C)(O)C[C@@H](C)CN(C(=O)Nc2ccc(Cl)cc2Cl)[C@H](C)[C@@H](O)[C@]1(C)O | > 64 µg/mL | > 64 µg/mL | > 64 µg/mL | > 64 µg/mL | > 64 µg/mL | Non-toxic | > 64 µg/mL | > 64 µg/mL
19 | CC[C@H]1OC(=O)[C@H](C)[C@@H](O)[C@H](C)[C@@H](O[C@@H]2O[C@H](C)C[C@H](N(C)C)[C@H]2O)[C@](C)(O)C[C@@H](C)CN(C(=O)Nc2ccccc2C(F)(F)F)[C@H](C)[C@@H](O)[C@]1(C)O | > 64 µg/mL | > 64 µg/mL | > 64 µg/mL | > 64 µg/mL | > 64 µg/mL | Non-toxic | > 64 µg/mL | > 64 µg/mL
20 | CC[C@H]1OC(=O)[C@H](C)[C@@H](O)[C@H](C)[C@@H](O[C@@H]2O[C@H](C)C[C@H](N(C)C)[C@H]2O)[C@](C)(OC)C[C@@H](C)CN(C(=O)Nc2ccc(Cl)cc2Cl)[C@H](C)[C@@H](O)[C@]1(C)O | > 64 µg/mL | > 64 µg/mL | > 64 µg/mL | > 64 µg/mL | > 64 µg/mL | Non-toxic | > 64 µg/mL | > 64 µg/mL
21 | CC[C@H]1OC(=O)[C@H](C)C2O[C@@](C)(C[C@@H](C)CN(C(=O)Nc3ccc(Cl)cc3Cl)[C@H](C)[C@@H](O)[C@]1(C)O)[C@H](O[C@@H]1O[C@H](C)C[C@H](N(C)C)[C@H]1O)[C@H]2C | > 64 µg/mL | > 64 µg/mL | > 64 µg/mL | > 64 µg/mL | > 64 µg/mL | Non-toxic | > 64 µg/mL | > 64 µg/mL
22 | CC[C@H]1OC(=O)[C@H](C)[C@@H](O[C@H]2C[C@@](C)(OC)[C@@H](O)[C@H](C)O2)[C@H](C)[C@@H](O[C@@H]2O[C@H](C)C[C@H](N(C)C)[C@H]2O)[C@](C)(O)C[C@@H](C)C(=O)[C@H](C)[C@@H](O)[C@]1(C)O [ERYTHROMYCIN] | 4 µg/mL (≈ 5.45 µM) | 0.125 µg/mL (≈ 0.17 µM) | 0.125 µg/mL (≈ 0.17 µM) | 8 µg/mL (≈ 10.9 µM) | > 64 µg/mL | – | > 64 µg/mL | 8 µg/mL (≈ 10.9 µM)
